Experimental data taken from ChEMBL document CHEMBL3600342, “Fragment-Based Drug Discovery Targeting Inhibitor of Apoptosis Proteins: Discovery of a Non-Alanine Lead Series with Dual Activity Against cIAP1 and XIAP” (J Med Chem, 2015).
Blank lines part the entries; values can stand above or below the compound they belong to. Active and inactive are the calls of the source. The rule behind the calls is not given here.

Columns and labels:
[1] = molecular target: T1, E3 ubiquitin-protein ligase XIAP (Homo sapiens, UniProt P98170); test: Antagonist activity at XIAP-BIR3 domain (unknown origin) assessed as inhibition of interaction with SMAC at 1000 uM by fluorescence polarization assay relative to control
T1 sequence (P98170 whole entry, the tested form may be a part): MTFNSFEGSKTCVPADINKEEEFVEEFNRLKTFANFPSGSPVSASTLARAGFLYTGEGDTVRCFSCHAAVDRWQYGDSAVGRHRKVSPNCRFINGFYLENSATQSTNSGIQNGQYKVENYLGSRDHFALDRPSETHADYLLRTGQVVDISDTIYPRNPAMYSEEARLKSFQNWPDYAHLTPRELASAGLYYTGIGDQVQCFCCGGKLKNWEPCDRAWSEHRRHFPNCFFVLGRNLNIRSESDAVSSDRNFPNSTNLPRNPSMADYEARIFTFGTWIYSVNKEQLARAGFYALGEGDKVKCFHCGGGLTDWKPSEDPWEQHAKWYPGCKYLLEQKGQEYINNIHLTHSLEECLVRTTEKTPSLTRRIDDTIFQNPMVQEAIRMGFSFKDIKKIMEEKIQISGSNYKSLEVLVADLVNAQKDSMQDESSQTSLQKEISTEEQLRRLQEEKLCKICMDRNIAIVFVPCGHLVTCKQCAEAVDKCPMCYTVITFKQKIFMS

[2] = molecular target: T1, E3 ubiquitin-protein ligase XIAP; test: Antagonist activity at XIAP-BIR3 domain (unknown origin) assessed as inhibition of interaction with SMAC at 1 mM by fluorescence polarization assay relative to control
[3] = molecular target: Baculoviral IAP repeat-containing protein 2 (Homo sapiens) (UniProt Q13490); test: Antagonist activity at cIAP1-BIR3 domain (unknown origin) assessed as inhibition of interaction with SMAC at 5 mM by fluorescence polarization assay relative to control
Sequence of Baculoviral IAP repeat-containing protein 2 (Homo sapiens) (Q13490 whole entry, the tested form may be a part): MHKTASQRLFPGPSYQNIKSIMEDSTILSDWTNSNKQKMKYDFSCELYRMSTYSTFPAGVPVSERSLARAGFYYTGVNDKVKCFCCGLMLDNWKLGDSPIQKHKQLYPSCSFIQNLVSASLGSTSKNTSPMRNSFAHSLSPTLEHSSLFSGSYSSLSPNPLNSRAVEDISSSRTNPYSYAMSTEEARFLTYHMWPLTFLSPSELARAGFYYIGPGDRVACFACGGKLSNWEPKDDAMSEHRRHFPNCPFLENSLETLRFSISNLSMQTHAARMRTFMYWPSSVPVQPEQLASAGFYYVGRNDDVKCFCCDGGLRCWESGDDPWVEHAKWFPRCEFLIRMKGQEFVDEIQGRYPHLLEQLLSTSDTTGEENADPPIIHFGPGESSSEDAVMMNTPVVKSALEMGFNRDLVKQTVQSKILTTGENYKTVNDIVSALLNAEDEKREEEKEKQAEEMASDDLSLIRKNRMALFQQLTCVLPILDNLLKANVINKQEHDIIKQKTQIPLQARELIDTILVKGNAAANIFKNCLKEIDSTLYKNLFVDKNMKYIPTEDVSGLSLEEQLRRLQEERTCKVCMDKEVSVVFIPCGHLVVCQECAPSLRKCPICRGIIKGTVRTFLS
Outline: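 Competitive FP assay: cIAP1-BIR3 (4 nM) with a 2 nM SMAC-derived FAM peptide tracer, AbuRPFK(5&6FAM)-amide. Compound was tested at 5 mM. Polarization was read at ex 485/em 538 nm and expressed as percent inhibition, mean of at least two runs.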

[4] = molecular target: T1, E3 ubiquitin-protein ligase XIAP; test: Antagonist activity at XIAP-BIR3 domain (unknown origin) assessed as inhibition of interaction with SMAC at 5 mM by fluorescence polarization assay relative to control
Outline: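 Competitive FP binding of a SMAC-derived fluorescent tracer, AbuRPFK(5&6FAM)-amide (5 nM), to XIAP-BIR3 (20 nM). Compound was tested at 5 mM and equilibrated at room temperature. Polarization was read at ex 485/em 538 nm and reported as percent inhibition, mean of at least two runs.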

HCT-116 = test: cells; conditions: Homo sapiens, HCT-116, 72 h
MDA-MB-231 [5] = test: cells; conditions: Homo sapiens, MDA-MB-231, 72 h
Mus musculus [6] = test: Reduction of cIAP1 level in human MDA-MB-231 cells xenografted in Balb/c SCID mouse at 100 mg/kg, ip measured after 1 hr by MSD plate-based method relative to vehicle-treated control; type: functional, organism-based
Mus musculus [7] = test: Increase in cleaved caspase-3 level in human MDA-MB-231 cells xenografted in Balb/c SCID mouse at 100 mg/kg, ip measured after 1 to 24 hrs by Western blot analysis; type: functional, organism-based
Outline: (§1)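 Male Balb/c scid mice bearing MDA-MB-231 tumors received a single 100 mg/kg i.p. dose in 10% DMSO/90% saline (freebase equivalent). Tumors were harvested at 1, 6 and 24 h and snap frozen. Lysates were ground under liquid nitrogen in Triton lysis buffer with NaF/Na3VO4, and equal protein was run on SDS-PAGE. Blots were probed for cIAP1, XIAP, cleaved PARP and cleaved caspase-3, with infrared detection; comparison against vehicle-dosed tumors.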

Mus musculus [8] = test: Increase in cleaved PARP level in human MDA-MB-231 cells xenografted in Balb/c SCID mouse at 100 mg/kg, ip measured after 1 to 24 hrs by Western blot analysis; type: functional, organism-based; outline: as §1
Mus musculus [9] = test: Reduction of cIAP1 level in human MDA-MB-231 cells xenografted in Balb/c SCID mouse at 100 mg/kg, ip measured after 1 to 6 hrs by Western blot analysis relative to vehicle-treated control; type: functional, organism-based; outline: as §1
EVSA-T = test: cells; conditions: Homo sapiens, 72 h
Mus musculus [10] = test: Reduction of cIAP1 level in human MDA-MB-231 cells xenografted in Balb/c SCID mouse at 100 mg/kg, ip measured after 24 hrs by Western blot analysis; type: functional, organism-based; outline: as §1
Mus musculus [11] = test: Reduction of XIAP level in human MDA-MB-231 cells xenografted in Balb/c SCID mouse at 100 mg/kg, ip measured after 1 to 24 hrs by Western blot analysis; type: functional, organism-based; outline: as §1
Mus musculus [12] = test: Toxicity in Balb/c SCID mouse xenografted with human MDA-MB-231 cells assessed as effect on body weight at 100 mg/kg, ip bid measured everyday during compound dosing; conditions: in vivo
MDA-MB-231 [13] = test: Antitumor activity against human MDA-MB-231 cells xenografted in Balb/c SCID mouse assessed as tumor growth inhibition at 100 mg/kg, ip bid measured every 3 days
[14] = molecular target: T1, E3 ubiquitin-protein ligase XIAP; test: Antagonist activity at XIAP-BIR3 domain (unknown origin) assessed as inhibition of interaction with SMAC at 495 uM by fluorescence polarization assay relative to control
[15] = molecular target: T1, E3 ubiquitin-protein ligase XIAP; test: Antagonist activity at XIAP-BIR3 domain (unknown origin) assessed as inhibition of interaction with SMAC at 155 uM by fluorescence polarization assay relative to control
[16] = molecular target: Baculoviral IAP repeat-containing protein 2 (Homo sapiens) (UniProt Q13490); test: Antagonist activity at cIAP1-BIR3 domain (unknown origin) assessed as inhibition of interaction with SMAC at 0.01 uM by fluorescence polarization assay relative to control
[17] = molecular target: T1, E3 ubiquitin-protein ligase XIAP; test: Antagonist activity at full-length FLAG-tagged XIAP (unknown origin) transfected in HEK293 cells assessed as inhibition of interaction with caspase 9 after 2 hrs by immunoprecipitation assay; type: cell-based
MDA-MB-231 [18] = test: Antitumor activity against human MDA-MB-231 cells xenografted in Balb/c SCID mouse assessed as tumor growth inhibition at 100 mg/kg, po qd measured every 3 days; type: functional, organism-based
Outline: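 Balb/c scid mice were inoculated s.c. with 5 x 10^6 MDA-MB-231 cells and dosing began when group (n=8) mean tumor volume reached 100 mm³. Arms: 100 mg/kg i.p. b.i.d., 100 mg/kg p.o. q.d., or vehicle. Tumor volume (length x width x width x 0.5) measured every 3 days; body weight recorded daily.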

[19] = molecular target: T1, E3 ubiquitin-protein ligase XIAP; conditions: 0.05 uM

Structure (SMILES): C[C@@H]1CN(CC(=O)N2CCc3ccc(N)cc32)CCN1
- inhibition [1]: 56%
- inhibition [2]: 56%

Structure (SMILES): O=C(CN1CCNCC1)N1CCCCC1
- inhibition [3]: 16%
- inhibition [4]: 38%

Structure (SMILES): Brc1cnn(C2CCNCC2)c1
- inhibition [3]: 55%
- inhibition [4]: 33%

Further lines, with some results ahead:

- EC50 (HCT-116): > 10000 nM
- EC50 (MDA-MB-231 [5]): 590 nM
- EC50 (EVSA-T): 100 nM
Structure (SMILES): COC[C@H]1CN[C@H](C)CN1CC(=O)N1CC(C)(C)c2cnc(Cc3ccccc3)cc21
- Activity (Mus musculus [6]): Active
- Activity (Mus musculus [7]): Active
- Activity (Mus musculus [8]): Active
- Activity (Mus musculus [9]): Active
- Activity (Mus musculus [10]): inactive
- Activity (Mus musculus [11]): inactive
- Activity (Mus musculus [12]): Non-toxic
- TGI (MDA-MB-231 [13]): Active

- inhibition [14]: 52%
Structure (SMILES): C[C@@H]1CN(CC(=O)N2CCc3ccccc32)CCN1

- inhibition [15]: 49%
Structure (SMILES): COc1ccc2c(c1)N(C(=O)CN1CCN[C@H](C)C1)CC2

- EC50 (HCT-116): > 10000 nM
- inhibition [16]: 98%
- EC50 [17]: 34 nM
- EC50 (MDA-MB-231 [5]): 19 nM
- inhibition [19]: 70%
- EC50 (EVSA-T): 2.1 nM
Structure (SMILES): CN[C@@H](C)C(=O)N[C@H]1CN(C(=O)CC(C)C)CC[C@H]2CC[C@@H](C(=O)NC(c3ccccc3)c3ccccc3)N2C1=O [XEVINAPANT]
- TGI (MDA-MB-231 [18]): Active
